# TAAR1 antagonist: human TAAR1 antagonists, primary screen, Fluo-8 calcium fluorescence, CHO RD-HGA16 cells | Trace amine-associated receptor 1 (Homo sapiens), Q96RJ0 | antagonist | inhibition, % at 3 µM | 360,000 compounds, 1.5% hits | AID 624466, 2012;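 active = inhibition above a per-plate cutoff, the mean inhibition of test compounds on that plate plus 3 SD, cut at about 49% in these data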
# Target sequence (Q96RJ0 whole entry, looked up): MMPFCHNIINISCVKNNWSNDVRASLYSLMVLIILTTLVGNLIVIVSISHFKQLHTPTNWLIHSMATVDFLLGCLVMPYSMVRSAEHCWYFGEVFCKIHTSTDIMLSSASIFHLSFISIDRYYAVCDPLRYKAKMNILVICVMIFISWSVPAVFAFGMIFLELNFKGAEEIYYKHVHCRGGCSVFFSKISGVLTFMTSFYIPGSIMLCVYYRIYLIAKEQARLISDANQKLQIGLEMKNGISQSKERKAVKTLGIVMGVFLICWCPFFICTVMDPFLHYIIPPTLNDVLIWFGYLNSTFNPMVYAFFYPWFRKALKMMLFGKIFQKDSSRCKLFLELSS
#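 Assay system: RD-HGA16 CHO cells with stable hTAAR1 and Gα16 / Reagent: EC80 β-phenethylamine stimulus / Doses: 3 µM, single point / Timing: dye loading 75 min at 37 °C, then 30 min room temperature / Measured by: Fluo-8 intracellular calcium dye fluorescence, real-time kinetic reads / Controls: vehicle wells and EC80 agonist wells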
# OX1R antag-1: antagonists of human orexin 1 receptor (OX1R). 330,000 compounds, 1.8% hits. AID 485270, 2010. inhibition, % at 6.6 µM. OX1R-expressing cells, FRET antagonist read-out; in the data active = inhibition mostly above about 38%, no sharp cut-off; inactive = mostly below about 40%
# TAAR1 agonist: human TAAR1 agonists, primary screen, Fluo-8 calcium fluorescence, CHO RD-HGA16 cells. vehicle wells 0%, saturating PEA agonist 100%. activation, % at 3 µM. 360,000 compounds, 0.99% hits. AID 624467, 2012;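 active = activation above the mean activation of all test compounds in the run plus 3 SD, cut at about 38% in these data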
#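 Assay system: CHO-derived RD-HGA16 cells with stable Gα16 and human TAAR1; timing: 17-24 h seeding, 75 min 37 °C dye, 30 min RT; read-out: % activation from peak over basal fluorescence ratio, DMSO-to-PEA scaled; measured by: kinetic Fluo-8 calcium fluorescence; benchmarks: low control DMSO, high control PEA (EC100); doses: 3 µM single concentration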
# OX1R antag-2: OX1R (HCRTR1) antagonists, primary screen, fluorescence, CHO/OX1R cells, Fluo-8 calcium, orexin A; Orexin/Hypocretin receptor type 1 (Homo sapiens), O43613; Fluo-8 calcium fluorescence; inhibition, % at 5 µM; 330,000 compounds, 0.43% hits; AID 434989, 2010;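 active = inhibition above its plate's threshold, mean inhibition of all tested compounds on the plate plus 3 SD, cut at about 37% in these data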
# GPR7 antagonist: GPR7 receptor antagonists, primary screen, cell-based, fluorescence, single concentration. 290,000 compounds, 1.1% hits. AID 1861, 2009. Neuropeptides B/W receptor type 1 (Homo sapiens), P48145. inhibition, % at 4.4 µM. GPR7-expressing cells, fluorescence antagonist assay; in the data active = inhibition above about 16%, passing the limit was not always enough;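 note: cells stimulated with the agonist NPW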
# Target sequence (P48145 whole entry, looked up): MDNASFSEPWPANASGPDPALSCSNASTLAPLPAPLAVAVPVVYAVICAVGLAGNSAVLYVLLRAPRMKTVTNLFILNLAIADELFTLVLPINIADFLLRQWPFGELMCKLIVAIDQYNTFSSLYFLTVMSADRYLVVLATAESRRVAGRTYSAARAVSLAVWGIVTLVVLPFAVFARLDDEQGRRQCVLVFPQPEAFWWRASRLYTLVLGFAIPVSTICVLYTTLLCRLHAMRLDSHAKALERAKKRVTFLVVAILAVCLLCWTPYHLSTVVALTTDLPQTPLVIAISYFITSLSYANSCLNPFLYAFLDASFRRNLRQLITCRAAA
# CHO parental Ca: ATP-evoked calcium signal inhibitors, parental CHO, primary screen, counter-screen for OX1R antagonist project, cell-based, fluorescence, Fluo-8 calcium dye; inhibition, % at 5.6 µM; parental CHO-K1, ATP-induced calcium, Fluo-8 fluorescence; 330,000 compounds, 0.63% hits;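 active = inhibition above that plate's mean sample inhibition plus 3 SD, cut at about 26% in these data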
#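 Assay system: parental CHO cells; Read-out basis: percent inhibition of ATP-evoked calcium rise, normalized to controls; Benchmarks: ATP and no-ATP DMSO wells; Compound dosing: single nominal dose of 5.6 µM per compound; Signal: Fluo-8 calcium dye fluorescence; Also added: ATP as calcium-mobilizing challenge; Repeats: singlicate.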
# Numbers stand for hits; n = inactive; x = no result shown. In the library only some 4.6% were active in any assay of this set; here they are far more common.
SMILES,TAAR1 antagonist,OX1R antag-1,TAAR1 agonist,OX1R antag-2,GPR7 antagonist,CHO parental Ca
COc1cc2c(cc1NC(=O)CCCN1C(=O)CCC1=O)oc1ccccc12,n,n,n,n,n,n
Cc1cc(Cl)ccc1NC(=O)NC1CCN(S(=O)(=O)c2ccc(F)cc2)CC1,n,n,n,n,n,n
CCOC(=O)c1[nH]c(C)c(CN(CCc2ccccc2)S(C)(=O)=O)c1C,n,n,n,n,n,n
CCCCCCCCN1C(=O)[C@H](CC(=O)NCCCC)C[C@@]2(C(=O)OC)CC(C)(C)CC=C12,n,x,n,x,x,x
Cn1nc(C(C)(C)C)cc1C(=O)NCc1cc(F)cc2c1OCOC2,50.3,n,n,n,n,n
CCCn1c(NC(=O)c2ccco2)nc2ccccc21,n,n,n,n,n,n
CC(C)Cn1c(N)c(C(=O)COC(=O)c2c(F)cccc2F)c(=O)n(C)c1=O,n,n,39,n,n,n
CCn1c2ccccc2c2cc(NC(=O)COc3ccccc3)ccc21,n,65,n,n,n,n
COc1ccc(-n2c(O)c(/C=N/NS(=O)(=O)c3ccc(C)c([N+](=O)[O-])c3)c3ccccc3c2=O)cc1OC,n,n,42,n,n,n
CCN1C(=O)c2cccc3c(N)ccc(c23)C1=O,n,n,136.3,58.5,n,46.3
NC(=O)c1nsc(C(=O)N(Cc2cccnc2)C(C(=O)NC2CCCCC2)c2ccc(F)cc2)c1N (centres undefined),n,n,n,n,n,n
CCCCCCCn1c(=O)c(C(=O)OC)c(N)c2ccccc21,n,n,n,41,n,58
c1ccc(-c2cc(CSc3nc4ccccc4[nH]3)on2)cc1,n,89,n,75,n,44
Cc1ccc(NC(=O)c2ccc(C)cc2)cc1,n,n,n,n,x,n
Cc1c(C(=O)NN)nn(-c2ccc(F)cc2)c(=O)c1C#N,n,48,n,n,n,n
COc1cccc(CNS(=O)(=O)c2ccc(S(=O)(=O)NC3CC3)cc2)c1,n,n,n,n,n,n
COC(=O)c1sccc1-c1ccc(/C=N/OC(=O)c2ccccc2)o1,n,n,n,n,n,n
Cc1nn(C)c(C)c1CN(Cc1nc(CCC(C)C)no1)C(C)C,n,n,n,n,n,41.1
Cc1ccc(-n2c(SCC3CNC(=O)O3)nnc2-c2ccccc2)cc1C (centres undefined),x,n,x,n,n,n
NS(=O)(=O)c1ccc(CNS(=O)(=O)c2ccc3ccccc3c2)cc1,n,n,n,n,n,n
O=C(NCc1ccc(C(F)(F)F)cc1)c1ccc2c(c1)S(=O)(=O)c1ccccc1C2=O,n,n,n,n,x,n
Cc1ccccc1CC1(CO)CCCN(C(=O)c2ccc3ncccc3c2)C1 (centres undefined),n,n,n,n,n,n
C[C@H](O)[C@@H]1C(=O)N2CCc3c([nH]c4ccccc34)[C@@H]2C[C@@H]1N(C)C(=O)Nc1ccc(Br)cc1,n,x,n,x,x,x
NC(c1csc(Nc2nncc3ccccc23)n1)c1ccccc1Cl (centres undefined),n,x,50,x,x,x
COc1ccc2c(c1)c1nnc(SC)nc1n2C,n,48,n,n,n,n
SMILES,TAAR1 antagonist,OX1R antag-1,TAAR1 agonist,OX1R antag-2,GPR7 antagonist,CHO parental Ca
COc1cccc(Nc2nnc(SCC(=O)Nc3sccc3C(N)=O)s2)c1,68,n,n,n,n,n
O=C(Nc1ccc(F)cc1)C1CCCN1S(=O)(=O)c1cccc2nsnc12 (centres undefined),n,75,n,n,n,n
COc1ccc(CNC(=O)CSc2nc(SC)ns2)cc1,n,n,n,n,n,98
COc1cc(OC)c(/C=C2\C(=O)Nc3ccccc32)c(OC)c1,n,41,n,n,x,n
O=C(CC1(CC(=O)N2CCOCC2)CCCC1)Nc1ccccc1,n,n,n,n,x,n
O=C(CC(NC(=O)OCc1ccccc1)C(=O)OCc1ccccc1)OCc1ccccc1 (centres undefined),59,x,n,x,x,x
COc1cc2nc(N(CCCN(C)C)C(=O)c3ccc(S(=O)(=O)N(C)C4CCCCC4)cc3)sc2cc1OC,n,n,n,n,x,n
O=c1oc2ccccc2c(NCc2ccccc2F)c1[N+](=O)[O-],n,n,n,n,n,n
CCn1c2ccccc2c2cc(NC(=O)c3cccc([N+](=O)[O-])c3C)ccc21,n,n,n,n,n,n
Cc1cccc(C(=O)Nc2scc(-c3ccc(Br)cc3)c2C(=O)O)c1,n,n,n,n,x,n
C=CCNC(=O)C(=O)NCC1CCCN1S(=O)(=O)c1cccs1 (centres undefined),n,n,n,n,x,n
c1ccc(-c2nc3nc4ccccc4nc3n2CC2CCCO2)cc1 (centres undefined),51,n,n,n,n,n
Cc1ccnc(NC(=O)COc2ccc3oc4c(c3c2)CCCC4)c1,n,54,n,n,n,n
Cc1cccn2c(=O)c3cc(C(=O)NCC4CCCO4)c(=N)n(CC4CCCO4)c3nc12 (centres undefined),n,62.5,n,n,n,n
O=[N+]([O-])c1cc(Br)c(OCc2nnc(-c3ccccc3)o2)c(Br)c1,n,n,n,n,n,n
COc1ccc(N(C)S(=O)(=O)c2cccc(C(=O)OCC(=O)N(C)c3ccccc3)c2)cc1,56,n,n,n,x,n
O=C(c1ccccc1)c1ccc(OCC(O)CNC2CCCc3ccccc32)cc1 (centres undefined),n,n,n,n,n,n
CC(=O)c1c(C)oc2ccc(N(C(C)=O)S(=O)(=O)c3cccc4cccnc34)cc12,59,n,n,n,n,n
O=C(NCc1ccc2c(c1)OCO2)c1cc([N+](=O)[O-])ccc1N1CCCCC1,n,n,n,n,37,n
CCn1c2ccccc2c2cc(NC(=O)c3cccc([N+](=O)[O-])c3)ccc21,n,76,n,n,x,n
Cc1ccc(NC(=O)CC(C)c2ccccc2)cc1S(=O)(=O)N1CCOCC1 (centres undefined),n,37.3,n,n,x,n
O=C(OCC(=O)N1CCCCCC1)c1ccc([N+](=O)[O-])cc1Cl,n,46,n,n,n,n
Cc1cc(C)c2c(=O)n(CC(=O)NCCCN3CCN(c4ccccc4F)CC3)sc2n1,x,n,x,n,n,44.7
CCc1ccc(NC(=O)c2cc3c(C)nc4ccccc4c3o2)cc1,n,60,n,n,n,n

# Bioassay records from PubChem BioAssay.
